Values after ≈ are worked out from the molar mass of the structure shown.
Experiments:
Nannizzia gypsea = assay: Antifungal activity against Microsporum gypseum C 115 2000; format: functional
Procedure, shortened: (§1)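 Dermatophytes tested by CLSI M38-A2 microdilution in MOPS-buffered RPMI-1640 at pH 7.0. Inoculum 1-5 × 10^3 CFU/mL; compounds 250 to 0.24 µg/ml in twofold steps, final DMSO <1%. Incubated at 28 °C in a moist, dark chamber and read according to control growth. MIC is the lowest concentration with complete inhibition. MFC is the lowest concentration with no growth after duplicate subculture on SDA.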

Aspergillus niger = assay: Antifungal activity against Aspergillus niger ATCC 9029; format: functional
Procedure, shortened: (§2)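 Broth microdilution per CLSI M38-A2 in RPMI-1640 with MOPS at pH 7.0. Inoculum 1-5 × 10^3 CFU/mL, with twofold compound dilutions spanning 250-0.24 µg/ml (final DMSO <1%). Plates incubated at 35 °C, moist and dark, and read when the control fungus had grown. MIC is total growth inhibition. MFC comes from subculturing clear wells in duplicate onto SDA.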

Cryptococcus neoformans = assay: Antifungal activity against Cryptococcus neoformans ATCC 32264; format: functional
Procedure, shortened: (§3)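 CLSI M27-A3 broth microdilution in RPMI-1640 buffered to pH 7.0 with MOPS. Inoculum 1-5 × 10^3 CFU/mL. Compound twofold dilutions from 250 to 0.24 µg/ml, final DMSO <1%. Incubated at 35 °C in a moist, dark chamber and read at 48 h. MIC is the lowest concentration giving total growth inhibition. For MFC, 5 µL from clear wells was plated in duplicate on SDA; MFC is the lowest concentration with no growth.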

Saccharomyces cerevisiae = assay: Antifungal activity against Saccharomyces cerevisiae ATCC 9763; format: functional; procedure, shortened: as §3
SF-268 = assay: Cytotoxicity against human SF268 cells assessed as cell growth after 2 days by sulforhodamine B assay; format: functional; conditions: SF-268, 48 h
Procedure, shortened: (§4)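 NCI cell lines were run by the Monks method: cells were plated with compounds from DMSO stocks and incubated 2 days at 37 °C in 5% CO2, in duplicate. Cells were fixed with cold TCA, stained with 0.4% SRB, and the bound dye was solubilized in 10 mM tris-base and read at 515 nm. The zero-day control was subtracted, and GI50 was taken from the curves.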

Aspergillus fumigatus = assay: Antifungal activity against Aspergillus fumigatus ATCC 26934; format: functional; procedure, shortened: as §2
[1] = system: Trichophyton mentagrophytes; assay: Antifungal activity against Trichophyton mentagrophytes ATCC 9972; format: functional; procedure, shortened: as §1
Candida albicans = assay: Antifungal activity against Candida albicans ATCC 10213; format: functional; procedure, shortened: as §3
[2] = Cytotoxicity against human erythrocytes assessed as hemolysis by spectrometric analysis; format: cell-based, Erythrocyte
Procedure, shortened: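 Human heparinized red blood cells were washed in PBS at pH 7.0 and suspended at 4% in sterile 5% glucose. Compounds from DMSO stocks were diluted in 5% glucose to final concentrations of 250 to 0.24 µg/ml and incubated with the cells at 37 °C. Released hemoglobin was read at 540 nm. HC50 is the concentration giving 50% lysis relative to the drug-free value.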

Aspergillus flavus = assay: Antifungal activity against Aspergillus flavus ATCC 9170; format: functional; procedure, shortened: as §2
Candida tropicalis = assay: Antifungal activity against Candida tropicalis C 131 2000; format: functional; procedure, shortened: as §3
NCI-H460 = assay: Cytotoxicity against human H460 cells assessed as cell growth after 2 days by sulforhodamine B assay; format: functional; conditions: NCI-H460, 48 h; procedure, shortened: as §4
MCF7 = assay: Cytotoxicity against human MCF7 cells assessed as cell growth after 2 days by sulforhodamine B assay; format: functional; conditions: MCF7, 48 h; procedure, shortened: as §4
Trichophyton rubrum = assay: Antifungal activity against Trichophyton rubrum C 113 2000; format: functional; procedure, shortened: as §1

Row | SMILES | MFC (Nannizzia gypsea) [µg/mL] | MIC (Nannizzia gypsea) [µg/mL] | MFC (Aspergillus niger) [µg/mL] | MIC (Aspergillus niger) [µg/mL] | MFC (Cryptococcus neoformans) [µg/mL] | MIC (Cryptococcus neoformans) [µg/mL] | MFC (Saccharomyces cerevisiae) [µg/mL] | MIC (Saccharomyces cerevisiae) [µg/mL] | MFC (Aspergillus fumigatus) [µg/mL] | MIC (Aspergillus fumigatus) [µg/mL] | MFC [1] [µg/mL] | MIC [1] [µg/mL] | MFC (Candida albicans) [µg/mL] | MIC (Candida albicans) [µg/mL] | MFC (Aspergillus flavus) [µg/mL] | MIC (Aspergillus flavus) [µg/mL] | MFC (Candida tropicalis) [µg/mL] | MIC (Candida tropicalis) [µg/mL] | MFC (Trichophyton rubrum) [µg/mL] | MIC (Trichophyton rubrum) [µg/mL] | further results
1 | O=C1C(Cl)=C(Cl)C(=O)N1CCCc1ccccc1 | 15.6 (≈ 55 µM) | 15.6 (≈ 55 µM) | 15.6 (≈ 55 µM) | 15.6 (≈ 55 µM) | 3.9 (≈ 13.7 µM) | 3.9 (≈ 13.7 µM) | 3.9 (≈ 13.7 µM) | 3.9 (≈ 13.7 µM) | 31.2 (≈ 110 µM) | 15.6 (≈ 55 µM) | 7.81 (≈ 27.5 µM) | 3.9 (≈ 13.7 µM) | 15.6 (≈ 55 µM) | 7.81 (≈ 27.5 µM) | 31.2 (≈ 110 µM) | 15.6 (≈ 55 µM) | 15.6 (≈ 55 µM) | 7.81 (≈ 27.5 µM) | 7.81 (≈ 27.5 µM) | 3.9 (≈ 13.7 µM) | GI50 (SF-268): > 10 µg/mL; HC50 [2]: > 250 µg/mL; GI50 (NCI-H460): > 10 µg/mL; GI50 (MCF7): > 10 µg/mL
2 | CN1C(=O)C=CC1=O | 7.81 (≈ 70.3 µM) | 7.81 (≈ 70.3 µM) | 15.6 (≈ 141 µM) | 7.81 (≈ 70.3 µM) | 62.5 (≈ 563 µM) | 15.6 (≈ 141 µM) | 15.6 (≈ 141 µM) | 7.81 (≈ 70.3 µM) | 62.5 (≈ 563 µM) | 15.6 (≈ 141 µM) | 15.6 (≈ 141 µM) | 7.81 (≈ 70.3 µM) | 125 (≈ 1130 µM) | 62.5 (≈ 563 µM) | 31.2 (≈ 281 µM) | 15.6 (≈ 141 µM) | 62.5 (≈ 563 µM) | 31.2 (≈ 281 µM) | 15.6 (≈ 141 µM) | 3.9 (≈ 35.1 µM) | GI50 (SF-268): > 10 µg/mL; HC50 [2]: > 250 µg/mL; GI50 (NCI-H460): > 10 µg/mL; GI50 (MCF7): > 10 µg/mL
3 | O=C1CCC(=O)N1c1ccccc1 | > 250 | > 250 | > 250 | > 250 | > 250 | > 250 | > 250 | > 250 | > 250 | > 250 | > 250 | > 250 | > 250 | > 250 | > 250 | > 250 | > 250 | > 250 | > 250 | > 250 | 
4 | O=C1C(c2ccccc2)=C(c2ccccc2)C(=O)N1CCc1ccccc1 | > 250 | > 250 | > 250 | > 250 | > 250 | > 250 | > 250 | > 250 | > 250 | > 250 | > 250 | > 250 | > 250 | > 250 | > 250 | > 250 | > 250 | > 250 | > 250 | > 250 | 
5 | CC1=CC(=O)N(c2ccccc2)C1O (configuration not stated) | > 250 | > 250 | > 250 | > 250 | > 250 | 250 (≈ 1320 µM) | > 250 | > 250 | > 250 | > 250 | > 250 | > 250 | > 250 | > 250 | > 250 | > 250 | > 250 | > 250 | > 250 | > 250 | 
6 | CC1=CC(O)N(CCCc2ccccc2)C1=O (configuration not stated) | > 250 | > 250 | > 250 | > 250 | > 250 | > 250 | > 250 | > 250 | > 250 | > 250 | > 250 | > 250 | > 250 | > 250 | > 250 | > 250 | > 250 | > 250 | > 250 | > 250 | 
7 | O=C(O)/C=C\C(=O)NCc1ccccc1 | > 250 | > 250 | > 250 | > 250 | > 250 | > 250 | > 250 | 250 (≈ 1220 µM) | > 250 | > 250 | > 250 | > 250 | > 250 |  | > 250 | > 250 | > 250 | > 250 | > 250 | > 250 | 

From ChEMBL document CHEMBL1772954, “Antifungal, cytotoxic and SAR studies of a series of N-alkyl, N-aryl and N-alkylphenyl-1,4-pyrrolediones and related compounds” (Bioorg Med Chem, 2011)
